MIC, IC50 and log10cfu data for 30 compounds are collected here from ChEMBL document CHEMBL1240433, “Design, synthesis, and antitubercular evaluation of novel series of 3-benzofuran-5-aryl-1-pyrazolyl-pyridylmethanone and 3-benzofuran-5-aryl-1-pyrazolylcarbonyl-4-oxo-naphthyridin analogs” (Eur J Med Chem, 2010).

SMILES strings stand for the structures. pIC50: −log10 of the molar value. ≈ marks a conversion by molar mass, not a printed value.

The test system of assay [1] is Mycobacterium tuberculosis. The assay can be described thus: Antitubercular activity against Mycobacterium tuberculosis H37Rv after 6 weeks. It is filed as functional. In a few lines: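 Lowenstein-Jensen slope assay. DMSO stocks of 250 and 10 µg/mL were each mixed 0.8 mL into 7.2 mL L.J. medium, then inspissated at 75-80 °C for 3 days. A loopful of culture was dispersed with glass beads in sterile water by vortexing for 2 min and streaked onto the slopes. DMSO-only and drug-free media served as controls. Bacterial counts were read after 6 weeks at 37 °C.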

The next assay concerns Vero. The experiment in a line: Cytotoxicity against african green monkey Vero after 72 hrs by MTT assay. The format is cell-based. The settings on record: Chlorocebus sabaeus. In a few lines:
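Mammalian Vero cells were used to determine IC50. The read-out was cellular reduction of MTT to a formazan product, measured with a non-radioactive cell proliferation kit.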

Assay [2] concerns Mycobacterium tuberculosis. The experiment in a line: Antitubercular activity against Mycobacterium tuberculosis ATCC 35801 infected in CD1 mouse lung at 25 mg/kg, iv after 6 weeks. The format is functional. The method, boiled down: (§1)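 Female CD-1 mice, 6 weeks old, six per group, were infected intravenously via the caudal vein with 10^6 to 10^7 viable organisms. Dosing at 25 mg/kg intraperitoneally began 10 days after infection. Viable counts came from serial 10-fold dilutions on 7H10 agar after incubation at 37 °C in ambient air for up to 6 weeks, compared with vehicle-treated controls.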

In assay [3] the test system is Mycobacterium tuberculosis. The experiment in a line: Antitubercular activity against Mycobacterium tuberculosis ATCC 35801 infected in CD1 mouse spleen at 25 mg/kg, iv after 6 weeks. The format is functional. The method, boiled down:
as §1

Compound `O=C(c1ccncc1)N1N=C(c2cc3ccccc3o2)CC1c1cccc([N+](=O)[O-])c1` (stereo not given) yielded a minimal inhibitory concentration (MIC) in assay [1] of 7.5 µg/mL (≈ 18.2 µM). The compound further had a pIC50 in the assay with Vero of under 3.62. Besides, the results for the log10cfu in assay [2] and in assay [3] were 10.8 and 11.6, respectively.

On to `COc1ccc(C2CC(c3cc4ccccc4o3)=NN2C(=O)c2ccncc2)c(O)c1` (stereo not given), for which inhibition of growth in assay [1] (MIC) required 3.3 µg/mL (≈ 7.98 µM). Besides, the negative-log IC50 (pIC50) in the assay on Vero is under 3.72. For the same compound, the log10cfu is 6.98 in assay [2] and 6.52 in assay [3].

As for `O=C(c1ccncc1)N1N=C(c2cc3ccccc3o2)CC1c1ccc(O)cc1` (stereo not given), it took 4.5 µg/mL (≈ 11.7 µM) to inhibit growth in assay [1] (MIC). The same compound gave a negative logarithm of the IC50 (pIC50) with Vero of under 3.70. Moreover, the values for the log10cfu in assay [2] and in assay [3] were 7.46 and 8.2, respectively.

Turning to `O=C(c1ccncc1)N1N=C(c2cc3ccccc3o2)CC1c1ccc(Cl)cc1` (stereo not given), the MIC in assay [1] turned out to be 11.5 µg/mL (≈ 28.6 µM). In the assay on Vero, this compound showed a pIC50 of under 3.66. In addition, the figures for the log10cfu in assay [2] and in assay [3] were 13.8 and 12.4, respectively.

The compound `O=C(c1ccncc1)N1N=C(c2cc3ccccc3o2)CC1c1ccccc1Cl` (stereo not given) had an MIC in assay [1] of 10.6 µg/mL (≈ 26.4 µM). Also, the negative logarithm of the IC50 (pIC50) in the assay with Vero is under 3.68. Moreover, the values for the log10cfu in assay [2] and in assay [3] were 12.5 and 12.2, respectively.

In turn, `O=C(c1ccncc1)N1N=C(c2cc3ccccc3o2)CC1c1ccccc1[N+](=O)[O-]` (stereo not given) gave an MIC in assay [1] of 8.2 µg/mL (≈ 19.9 µM). In the assay on Vero, this compound showed a pIC50 of under 3.61. The log10cfu in assay [2] is listed as 9.5; in assay [3], 10.5.

`COc1ccc(C2CC(c3cc4ccccc4o3)=NN2C(=O)c2ccncc2)cc1` (stereo not given) yielded an MIC in assay [1] of 6.8 µg/mL (≈ 17.1 µM). Moreover, in the assay with Vero, the pIC50 is under 3.70. The log10cfu in assay [2] is reported as 8.6; in assay [3] it was 9.24.

In turn, `O=C(c1ccncc1)N1N=C(c2cc3ccccc3o2)CC1c1ccccc1` (stereo not given) came in with a minimal inhibitory concentration (MIC) in assay [1] of 8.5 µg/mL (≈ 23.1 µM). Moreover, in the assay on Vero, the pIC50 is under 3.68. For the same compound, the log10cfu was 9.4 in assay [2] and 10.6 in assay [3].

Turning to `O=C(c1ccncc1)N1N=C(c2cc3ccccc3o2)CC1c1ccco1` (stereo not given), the MIC in assay [1] is 9.6 µg/mL (≈ 26.9 µM). The negative logarithm of the IC50 (pIC50) in the assay with Vero is under 3.68. For the same compound, the values for the log10cfu in assay [2] and in assay [3] were 11.4 and 12.6, respectively.

For the compound `O=C(c1ccncc1)N1N=C(c2cc3ccccc3o2)CC1/C=C/c1ccccc1` (stereo not given), in assay [1], the MIC worked out at 8.6 µg/mL (≈ 21.9 µM). This compound also gave a negative logarithm of the IC50 (pIC50) with Vero of under 3.67. Moreover, the log10cfu worked out at 10.8 in assay [2] and 11.6 in assay [3].

Regarding `CCn1cc(C(=O)N2N=C(c3cc4ccccc4o3)CC2c2ccccc2O)c(=O)c2ccc(C)nc21` (stereo not given), inhibition of growth in assay [1] (MIC) required 1.2 µg/mL (≈ 2.44 µM). This compound had a pIC50 with Vero of under 3.80. In addition, the log10cfu worked out at 4.11 in assay [2] and 5.36 in assay [3].

Regarding `CCn1cc(C(=O)N2N=C(c3cc4ccccc4o3)CC2c2ccccc2OC)c(=O)c2ccc(C)nc21` (stereo not given), in assay [1], the lowest concentration to inhibit growth (MIC) was 5.5 µg/mL (≈ 10.9 µM). In the assay on Vero, the pIC50 is under 3.73. For the same compound, the results for the log10cfu in assay [2] and in assay [3] were 6.87 and 6.13, respectively.

`CCn1cc(C(=O)N2N=C(c3cc4ccccc4o3)CC2c2ccc(N(C)C)cc2)c(=O)c2ccc(C)nc21` (stereo not given) returned a minimal inhibitory concentration (MIC) in assay [1] of 9.2 µg/mL (≈ 17.7 µM). The compound further gave a negative-log IC50 (pIC50) with Vero of under 3.68. Moreover, the figures for the log10cfu in assay [2] and in assay [3] were 4.82 and 6.53, respectively.

For `CCn1cc(C(=O)N2N=C(c3cc4ccccc4o3)CC2c2ccccc2C(=O)O)c(=O)c2ccc(C)nc21` (stereo not given), the lowest concentration to inhibit growth in assay [1] (MIC) was 4.5 µg/mL (≈ 8.64 µM). In the assay on Vero, this compound showed a negative logarithm of the IC50 (pIC50) of under 3.71. The log10cfu in assay [2] came to 5.12; in assay [3], 6.16.

In the case of `CCn1cc(C(=O)N2N=C(c3cc4ccccc4o3)CC2c2cccc([N+](=O)[O-])c2)c(=O)c2ccc(C)nc21` (stereo not given), in assay [1], the minimal inhibitory concentration (MIC) is 2.3 µg/mL (≈ 4.41 µM). For the same compound, the pIC50 in the assay on Vero is under 3.78. Moreover, the log10cfu in assay [2] was found to be 2.65; in assay [3] it was 3.25.

`CCn1cc(C(=O)N2N=C(c3cc4ccccc4o3)CC2c2ccc(OC)cc2O)c(=O)c2ccc(C)nc21` (stereo not given) gave an MIC in assay [1] of 4.2 µg/mL (≈ 8.04 µM). In the assay on Vero, this compound showed a pIC50 of under 3.81. In addition, the log10cfu is recorded as 8.42 in assay [2] and 9.28 in assay [3].

Regarding `CCn1cc(C(=O)N2N=C(c3cc4ccccc4o3)CC2c2ccc(O)cc2)c(=O)c2ccc(C)nc21` (stereo not given), the MIC in assay [1] came out at 3.2 µg/mL (≈ 6.5 µM). Moreover, the pIC50 in the assay on Vero is under 3.83. Further, the log10cfu in assay [2] amounted to 5.49; in assay [3] it was 7.21.

Regarding `CCn1cc(C(=O)N2N=C(c3cc4ccccc4o3)CC2c2ccc(Cl)cc2)c(=O)c2ccc(C)nc21` (stereo not given), the MIC in assay [1] is 8.3 µg/mL (≈ 16.2 µM). In the assay with Vero, the negative-log IC50 (pIC50) was under 3.79. The log10cfu in assay [2] came out at 11.52; in assay [3] it was 12.12.

Compound `CCn1cc(C(=O)N2N=C(c3cc4ccccc4o3)CC2c2ccccc2Cl)c(=O)c2ccc(C)nc21` (stereo not given) registered a minimal inhibitory concentration (MIC) in assay [1] of 7.8 µg/mL (≈ 15.3 µM). In the assay on Vero, this compound gave a negative logarithm of the IC50 (pIC50) of under 3.75. The log10cfu in assay [2] worked out at 10.85; in assay [3] it was 10.96.

Regarding `CCn1cc(C(=O)N2N=C(c3cc4ccccc4o3)CC2c2ccccc2[N+](=O)[O-])c(=O)c2ccc(C)nc21` (stereo not given), the MIC in assay [1] worked out at 1.9 µg/mL (≈ 3.64 µM). In the assay on Vero, this compound gave a pIC50 of under 4.07. In addition, the figures for the log10cfu in assay [2] and in assay [3] were 5.67 and 6.12, respectively.

On to `O=C(c1ccncc1)N1N=C(c2cc3ccccc3o2)CC1c1ccccc1O` (stereo not given), for which, in assay [1], the lowest concentration to inhibit growth (MIC) was 3.7 µg/mL (≈ 9.65 µM). In the assay with Vero, this compound had a pIC50 of under 3.71. Besides, the log10cfu worked out at 7.2 in assay [2] and 9.45 in assay [3].

In assay [1], `COc1ccccc1C1CC(c2cc3ccccc3o2)=NN1C(=O)c1ccncc1` (stereo not given) displayed a minimal inhibitory concentration (MIC) of 6.5 µg/mL (≈ 16.4 µM). Further, the pIC50 in the assay on Vero is under 3.69. For the same compound, the results for the log10cfu in assay [2] and in assay [3] were 9.65 and 10.6, respectively.

For the compound `CCn1cc(C(=O)N2N=C(c3cc4ccccc4o3)CC2c2ccc(OC)cc2)c(=O)c2ccc(C)nc21` (stereo not given), the lowest concentration to inhibit growth in assay [1] (MIC) was 6.3 µg/mL (≈ 12.4 µM). In the assay on Vero, this compound showed a negative logarithm of the IC50 (pIC50) of under 3.81. For the same compound, the results for the log10cfu in assay [2] and in assay [3] were 9.32 and 10.77, respectively.

On to `CCn1cc(C(=O)N2N=C(c3cc4ccccc4o3)CC2c2ccccc2)c(=O)c2ccc(C)nc21` (stereo not given), for which the MIC in assay [1] was 9.8 µg/mL (≈ 20.6 µM). The compound also had a negative-log IC50 (pIC50) in the assay with Vero of under 3.68. For the same compound, the values for the log10cfu in assay [2] and in assay [3] were 12.23 and 12.98, respectively.

Take `CN(C)c1ccc(C2CC(c3cc4ccccc4o3)=NN2C(=O)c2ccncc2)cc1` (stereo not given): the MIC in assay [1] was found to be 9.2 µg/mL (≈ 22.4 µM). This compound had a pIC50 in the assay with Vero of under 3.68. Also, the log10cfu was 14.4 in assay [2] and 15.8 in assay [3].

As for `O=C(O)c1ccccc1C1CC(c2cc3ccccc3o2)=NN1C(=O)c1ccncc1` (stereo not given), the MIC in assay [1] was 2.2 µg/mL (≈ 5.35 µM). The compound further had a pIC50 in the assay on Vero of under 3.77. Moreover, the log10cfu was found to be 6.24 in assay [2] and 5.42 in assay [3].

`CCn1cc(C(=O)N2N=C(c3cc4ccccc4o3)CC2c2ccco2)c(=O)c2ccc(C)nc21` (stereo not given) registered a minimum inhibitory concentration (MIC) in assay [1] of 7.5 µg/mL (≈ 16.1 µM). The compound further gave a pIC50 with Vero of under 3.73. Besides, the values for the log10cfu in assay [2] and in assay [3] were 9.66 and 10.52, respectively.

The compound `CCn1cc(C(=O)N2N=C(c3cc4ccccc4o3)CC2/C=C/c2ccccc2)c(=O)c2ccc(C)nc21` (stereo not given) gave an MIC in assay [1] of 5.5 µg/mL (≈ 10.9 µM). This compound gave a negative logarithm of the IC50 (pIC50) in the assay with Vero of under 3.77. The log10cfu was 4.61 in assay [2] and 6.32 in assay [3].

`NNC(=O)c1ccncc1` [ISONIAZID] registered a minimum inhibitory concentration (MIC) in assay [1] of 0.32 µg/mL (≈ 2.33 µM). In the assay on Vero, this compound gave a pIC50 of under 3.88. The log10cfu in assay [2] turned out to be 4.62; in assay [3], 5.45.

As for `CO[C@H]1/C=C/O[C@@]2(C)Oc3c(C)c(O)c4c(O)c(c(/C=N/N5CCN(C)CC5)c(O)c4c3C2=O)NC(=O)/C(C)=C\C=C\[C@H](C)[C@H](O)[C@@H](C)[C@@H](O)[C@@H](C)[C@H](OC(C)=O)[C@@H]1C` [RIFAMPIN], it took 0.6 µg/mL (≈ 0.729 µM) to inhibit growth in assay [1] (MIC). The pIC50 in the assay with Vero is under 4.13. The log10cfu in assay [2] is reported as 3.21; in assay [3], 3.98.
